Only some compounds are listed: those with a hit (about 3.7% of all), similar ones and a draw of the others.
MC4R antagonist: MC4R antagonists of cAMP signaling, primary screen, cell-based, TR-FRET, antagonist arm of biased-ligand search | MC4R-expressing cells, MTII-stimulated cAMP, LANCE TR-FRET | 360,000 tested, 0.48% active | AID 540295, 2011 | inhibition, % at 6.5 µM | Melanocortin receptor 4 (Homo sapiens), P32245;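 active means inhibition above its plate's cutoff, the mean of tested wells on that plate plus 3 SD, cut at about 29% in these data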
Target sequence (P32245 whole entry, looked up): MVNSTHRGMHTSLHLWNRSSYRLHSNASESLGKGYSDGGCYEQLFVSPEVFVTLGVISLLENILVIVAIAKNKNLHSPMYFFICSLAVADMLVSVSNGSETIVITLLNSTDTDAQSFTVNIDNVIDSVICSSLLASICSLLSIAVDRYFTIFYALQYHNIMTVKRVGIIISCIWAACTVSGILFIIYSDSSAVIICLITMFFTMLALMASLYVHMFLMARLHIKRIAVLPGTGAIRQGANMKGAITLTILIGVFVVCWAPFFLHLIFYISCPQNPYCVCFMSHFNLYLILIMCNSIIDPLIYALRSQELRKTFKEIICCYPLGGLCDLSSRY
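system = U2OS cells with stable human MC4R expression | also added = Melanotan II challenge after compound preincubation | dosing = one concentration, 6.5 µM nominal | incubation = compound 30 min, challenge 1 h, detection 1 h | measured by = TR-FRET with Eu-cAMP and labeled anti-cAMP, 671 nm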
MC4R ag barr: MC4R agonists recruiting beta-arrestin, primary screen, cell-based, luminescence, agonist arm of biased-ligand search | Melanocortin receptor 4 (Homo sapiens), P32245 | U2OS MC4R beta-arrestin complementation; percent of melanotan II response, DMSO zero | 360,000 tested, 0.98% active | activation, % at 8.9 µM;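 active means activation above a per-plate cutoff, the mean activation of sample wells on that plate plus 3 SD, cut at about 8% in these data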
Myeloid diff 2: induction of myeloid progenitor differentiation, primary screen, cell-based, flow cytometry, MLPCN library. 360,000 tested, 1% active. calls only at 10 µM. ER-HoxA9 myeloid progenitors, lysozyme-GFP differentiation;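 active means normalized GFP-positive differentiation at or above the plate's own cutoff, the solvent-only control mean plus 3 SD; inconclusive means no clear call, values can overlap the other calls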;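 further: cells exposed to compound for four days before flow analysis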
Granule exo inh: LAMP-1 surface exposure blockers, TALL-104 cells – cell-based, flow cytometry, MLPCN library, primary screen; TALL-104 LAMP-1 surface exposure; cells stimulated with thapsigargin and PMA; inhibition, % at 10 µM; 360,000 tested, 0.66% active; AID 651702, 2012;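 active means inhibition above about 55%, limit read from the data; inconclusive means no clear call, values can overlap the other calls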
EBI2 block: EBI2 receptor antagonists, beta-arrestin recruitment, primary screen, cell-based, luminescence, 7a,25-OHC stimulation, uHTS. G-protein coupled receptor 183 (Homo sapiens), P32249. 7a,25-OHC stimulated. inhibition, % at 5 µM. 360,000 tested, 0.81% active; in the data active means inhibition above about 38%;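 further: enzyme fragment complementation signal reports receptor beta-arrestin coupling in cells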
Target sequence (P32249 whole entry, looked up, the tested form may be a part): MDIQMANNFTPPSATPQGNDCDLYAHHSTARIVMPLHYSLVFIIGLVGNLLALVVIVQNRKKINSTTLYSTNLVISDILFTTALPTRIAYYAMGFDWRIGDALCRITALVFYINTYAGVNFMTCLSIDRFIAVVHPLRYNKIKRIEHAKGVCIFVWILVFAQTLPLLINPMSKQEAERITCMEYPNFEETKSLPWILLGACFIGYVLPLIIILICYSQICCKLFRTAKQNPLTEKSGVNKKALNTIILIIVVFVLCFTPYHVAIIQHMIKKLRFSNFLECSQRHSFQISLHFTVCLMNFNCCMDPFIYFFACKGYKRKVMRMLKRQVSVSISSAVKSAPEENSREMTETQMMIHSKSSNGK
MC4R barr ag: MC4R beta-arrestin agonists, retest, confirmation, cell-based, luminescence, U2OS. U2OS MC4R beta-arrestin recruitment; scaled DMSO 0%, Melanotan II 100%. activation, % at 8.9 µM. shares compounds with MC4R ag barr. 2,400 tested, 31% active. AID 602192, 2012;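 active means mean activation across replicates above the hit cutoff set in the earlier primary screen, cut at about 8% in these data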
MOR DOR agonist: agonists of MOR-DOR heterodimerization, counter-screen for MC4R biased agonist project, cell-based, luminescence. U2OS PathHunter beta-arrestin, beta-gal luminescence; percent of deltorphin B response, DMSO zero. 2,400 tested, 5.8% active. shares compounds with MC4R ag barr. AID 602194, 2012. activation, % at 9.2 µM;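 active means mean activation across replicates exceeds the hit threshold derived in the earlier primary screen, cut at about 18% in these data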
Myeloid diff: inducers of myeloid progenitor differentiation, confirmation, cell-based, GFP/Mac1 flow cytometry, cherry pick 01. shares compounds with Myeloid diff 2. ER-HoxA9 myeloid progenitors, GFP/Mac1 double-positive flow. 2,300 tested, 2% active. calls only;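 active means share of green or green-and-red cells above 9 and 9% in run 1 or 4 and 3% in run 2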
GFP autofluor: counter-screen for myeloid differentiation promoters: compound fluorescence | shares compounds with Myeloid diff 2 | ER-HoxA9 myeloid progenitors, no estrogen, GFP autofluorescence flow cytometry; vehicle wells 0%, positive control 100% | fluorescence response, % (test concentration not listed) | 2,300 tested, 7.4% active | AID 651707;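 active means over 5% cells positive for green fluorescent reporter, or over 2% positive for both it and APC stain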
EBI2 antag conf: EBI2 antagonist hit retest, beta-arrestin, confirmation, cell-based, single concentration, luminescence, 7a,25-OHC stimulation. 2,400 tested, 29% active. 7a,25-OHC antagonism. AID 651997, 2013. shares compounds with EBI2 block. inhibition, % at 5 µM;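 active means inhibition of at least 50%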
EBI2 ag: EBI2 agonist activity of antagonist hits, confirmation, counter-screen for EBI2 antagonist project, cell-based, single concentration, agonist mode, luminescence; activation, % at 5 µM; 2,400 tested, under 10 active; EBI2-expressing cells, 60 min; 0% vehicle, 100% 7α,25-dihydroxycholesterol control; shares compounds with EBI2 block;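 active means activation of at least 50%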
bGal cs: E. coli beta-galactosidase enzyme inhibition, confirmation, counter-screen for EBI2 antagonist project, biochemical, luminescence, single concentration; shares compounds with EBI2 block; purified beta-galactosidase, luminescent Galacton Star, 15 min; 2,400 tested, 1% active; inhibition, % at 5 µM;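 active means replicate-average signal at least 3 plate SD below neutral wells, shown as high inhibition, flagging enzyme-inhibiting false positives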;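 further: higher means stronger loss of beta-gal luminescence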
Numbers stand for hits; i = inactive; ? = inconclusive; nt = no result given.

SMILES | MC4R antagonist | MC4R ag barr | Myeloid diff 2 | Granule exo inh | EBI2 block | MC4R barr ag | MOR DOR agonist | EBI2 antag conf | EBI2 ag | bGal cs | others
C=CCNC(=S)N/N=C/c1cn(-c2ccccc2)nc1-c1ccc(OC)cc1 | i | 15 | i | i | 45 | i | i | i | i | i
CC(C#N)(NC(=O)CN1CCN(S(=O)(=O)c2ccccc2Cl)CC1)C1CC1 (centres undefined) | i | i | i | i | i | nt | nt | nt | nt | nt
COc1ccc(C(=O)Cn2c(C(=O)/C=C/c3ccccc3)nc3ccccc32)cc1 | i | 23 | i | i | 53 | 9.4 | i | i | i | i
O=C(CSc1nnc(NC(=O)C2CC(=O)N(c3ccc(F)cc3)C2)s1)NCc1ccco1 (centres undefined) | i | i | i | i | i | nt | nt | nt | nt | nt
COc1ccc(OCC(O)CN2CCN(c3ccc(Cl)cc3)CC2)cc1 (centres undefined) | i | 11 | i | i | 47 | i | i | i | i | i
COCCCNC(=S)NC1CC2CCCC(C1)N2Cc1ccco1 (centres undefined) | i | i | i | i | i | nt | nt | nt | nt | nt | Myeloid diff=i;GFP autofluor=i
COc1ccccc1Nc1nc2c(s1)CCC2 | i | i | i | i | i | nt | nt | nt | nt | nt | Myeloid diff=i;GFP autofluor=i
COc1cc(C(=O)N2CCC(N3CCCCCC3)CC2)cc(OC)c1OC | i | i | i | i | i | nt | nt | nt | nt | nt
CC(=O)Nc1cc(-c2ccc(N(C)C)cc2)cn2c(-c3ccc(F)cc3)cnc12 | i | 123 | i | i | 54 | 70 | i | 54 | i | i
CC(C)C[C@H](NC(=O)N1CCn2c1nc1ccccc12)C(=O)N[C@@H](Cc1ccccc1)C(=O)O | i | i | i | i | i | nt | nt | nt | nt | nt
N#Cc1c(-c2ccccc2)cc(-c2ccccc2)[nH]c1=O | i | i | i | i | i | nt | nt | nt | nt | nt
COc1ccc2nc(C)cc(SCC(=O)NNC(=O)COc3ccc(C)cc3)c2c1 | i | 10 | i | i | 67 | i | i | i | i | i | Myeloid diff=i;GFP autofluor=i
CC(OC(=O)CNC(=O)C1CCCCC1)C(=O)NCc1ccccc1 (centres undefined) | i | i | i | i | i | nt | nt | nt | nt | nt
CCOc1ccc(Br)cc1S(=O)(=O)Nc1ccc(C(=O)Nc2ccc(C)cc2)cc1 | i | 10 | i | i | 56 | i | i | i | i | i
CN1C(=O)[C@H]2[C@@H](c3ccc(C(F)(F)F)cc3)N[C@]3(CCCN(Cc4ccc(Br)cc4)C3=O)[C@H]2C1=O | i | i | i | i | i | nt | nt | nt | nt | nt
CCc1ccc(NC(=O)c2ccc3c(c2)C(=O)N(CCOC)C3Nc2ccc(CC)cc2)cc1 (centres undefined) | i | 12 | i | i | 65 | i | i | 62 | i | i
CC1=C(C(=O)OC(C)C)C(c2cccs2)N2C(=O)CCSC2=N1 (centres undefined) | i | i | i | i | i | nt | nt | nt | nt | nt | Myeloid diff=i;GFP autofluor=i
CCOc1ccc(CN(C)C(=O)CNC(=O)c2ccc3ccccc3c2)cc1OC | i | i | i | i | i | nt | nt | nt | nt | nt
Cc1cc(C)c2cc(C(=O)N3CCN(c4ncccc4C(F)(F)F)CC3)[nH]c2c1 | i | 12 | i | i | 77 | i | i | i | i | i
O=C(NC(c1ccc(F)cc1)c1ccc2ccccc2n1)C1CCN(CCOc2ccc(Cl)cc2Cl)CC1 (centres undefined) | i | 18 | i | i | 64 | 12 | i | i | i | i
CC(=O)c1nn(-c2ccc(Cl)cc2)cc1C(=O)c1ccccc1 | i | 18 | i | i | 46 | i | i | i | i | i
CC(C)n1c(O)c(/C=C2\C=Nc3ccccc32)sc1=Nc1ccccc1 | i | 13 | i | i | 57 | i | i | i | i | i
CCOc1ccc(-n2c(COc3ccc(C)cc3)nnc2SCC(N)=O)cc1 | i | i | i | i | i | nt | nt | nt | nt | nt | Myeloid diff=i;GFP autofluor=i
COC(=O)c1ccc(C2C(Oc3ccccc3)C(=O)N2CCc2ccc(F)cc2)cc1 (centres undefined) | i | 20 | i | i | 53 | i | i | i | i | i
C#CCCC/C(=C\C(=O)N(C)[C@H](C(=O)N(C)[C@H](C(=O)N(C)[C@H](C(=O)N(C)[C@H](C(N)=O)C(C)C)C(C)C)C(C)C)C(C)C)OC | i | i | i | i | i | nt | nt | nt | nt | nt | Myeloid diff=i;GFP autofluor=i
SMILES | MC4R antagonist | MC4R ag barr | Myeloid diff 2 | Granule exo inh | EBI2 block | MC4R barr ag | MOR DOR agonist | EBI2 antag conf | EBI2 ag | bGal cs | others
Cc1cccc(/C=C/c2onc(C)c2S(=O)(=O)N2CCC(C(=O)NC(C)(C)C)CC2)c1 | i | i | i | i | i | nt | nt | nt | nt | nt
Cc1ccc(CN2CCC(c3cc(-c4ccc(Cl)cc4)n[nH]3)CC2)cc1 | i | 10 | i | i | 65 | 19 | i | i | i | i
CNC(=O)/C(C#N)=C/c1ccc(-c2nc3ccccc3s2)o1 | i | 38 | i | i | 53 | i | i | i | i | i
COC(=O)c1ccc(N(CC(=O)NC2CCCCC2)C(=O)CNC(=O)c2ccco2)cc1 | i | i | i | i | i | nt | nt | nt | nt | nt
N#C/C(=C\c1cn(CCOc2ccccc2)c2ccccc12)C(=O)NCc1ccco1 | i | 21 | i | i | 46 | 35 | i | i | i | i
Nc1[nH]c(=O)nc(Nc2ccccc2)c1N=O | i | i | i | i | i | nt | nt | nt | nt | nt
COc1ccc2c(c1)C1CC(C)(NC(=O)C1S(=O)(=O)c1ccc(F)cc1)O2 (centres undefined) | i | i | i | i | i | nt | nt | nt | nt | nt

Screens as filed in PubChem BioAssay.
